Assay results as given in ChEMBL document CHEMBL5058577, “EUbOPEN Chemogenomics Library 2 (Multiplex)” (2022).

Tested on: U2OS
Assay: Multiplex assay against U2OS
Format: toxicity, cell-based
Settings: human
In short: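 Live cells were stained at seeding with Hoechst33342, BioTracker Green Microtubule Cytoskeleton Dye, MitoTracker Red and Annexin V Alexa Fluor 680. Following compound addition, they were imaged on a CQ1 microscope at 37°C and 5% CO2 and gated by CellPathfinder machine learning into Hoechst high-intensity objects or normal cells, with normal cells split into healthy, pyknosed or fragmented nuclei and pyknosed cells into mitotic or apoptotic. Tubulin, mitochondrial-mass and membrane-permeability phenotypes are per cents of healthy-nucleus cells.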

[1] = 12 h, 1 µM, compound concentration 1 uM, replicate 1
[2] = 12 h, 1 µM, compound concentration 1 uM, replicate 2
[3] = 12 h, 10 µM, compound concentration 10 uM, replicate 1
[4] = 12 h, 10 µM, compound concentration 10 uM, replicate 2
[5] = 24 h, 1 µM, compound concentration 1 uM, replicate 1
[6] = 24 h, 1 µM, compound concentration 1 uM, replicate 2
[7] = 24 h, 10 µM, compound concentration 10 uM, replicate 1
[8] = 24 h, 10 µM, compound concentration 10 uM, replicate 2
[9] = 48 h, 1 µM, compound concentration 1 uM, replicate 1
[10] = 48 h, 1 µM, compound concentration 1 uM, replicate 2
[11] = 48 h, 10 µM, compound concentration 10 uM, replicate 1
[12] = 48 h, 10 µM, compound concentration 10 uM, replicate 2

CCCCC[C@H](O)/C=C/[C@H]1[C@H](O)CC(=O)[C@@H]1CCCCCCC(=O)O [ALPROSTADIL]
Population Apoptotic (%) [1]: 100% | Population Fragmented Nuclei (%) [1]: 31% | Population Healthy Nuclei (%) [1]: 62% | Population Hoechst High Intensity Objects (%) [1]: 1% | Population Membrane Permeable-Phenotype (%) [1]: 4% | Population Mitochondria Different-Phenotype (%) [1]: 2% | Population Mitotic Cells (%) [1]: 0% | Population Normal (%) [1]: 98% | Population Pyknosed Nuclei (%) [1]: 6% | Population Tubulin-Different-Phenotype (%) [1]: 2% | Total Cell Count [1]: 219 | Population Apoptotic (%) [2]: 77% | Population Fragmented Nuclei (%) [2]: 11% | Population Healthy Nuclei (%) [2]: 81% | Population Hoechst High Intensity Objects (%) [2]: 0% | Population Membrane Permeable-Phenotype (%) [2]: 9% | Population Mitochondria Different-Phenotype (%) [2]: 5% | Population Mitotic Cells (%) [2]: 22% | Population Normal (%) [2]: 100% | Population Tubulin-Different-Phenotype (%) [2]: 6% | Total Cell Count [2]: 132 | Population Apoptotic (%) [3]: 71% | Population Fragmented Nuclei (%) [3]: 23% | Population Healthy Nuclei (%) [3]: 69% | Population Hoechst High Intensity Objects (%) [3]: 1% | Population Membrane Permeable-Phenotype (%) [3]: 1% | Population Mitochondria Different-Phenotype (%) [3]: 0% | Population Mitotic Cells (%) [3]: 28% | Population Normal (%) [3]: 98% | Population Pyknosed Nuclei (%) [3]: 6% | Population Tubulin-Different-Phenotype (%) [3]: 0% | Total Cell Count [3]: 222 | Population Apoptotic (%) [4]: 77% | Population Fragmented Nuclei (%) [4]: 15% | Population Healthy Nuclei (%) [4]: 75% | Population Hoechst High Intensity Objects (%) [4]: 2% | Population Membrane Permeable-Phenotype (%) [4]: 5% | Population Mitochondria Different-Phenotype (%) [4]: 3% | Population Mitotic Cells (%) [4]: 22% | Population Normal (%) [4]: 97% | Population Pyknosed Nuclei (%) [4]: 8% | Population Tubulin-Different-Phenotype (%) [4]: 5% | Total Cell Count [4]: 104 | Population Apoptotic (%) [5]: 91% | Population Fragmented Nuclei (%) [5]: 25% | Population Healthy Nuclei (%) [5]: 65% | Population Hoechst High Intensity Objects (%) [5]: 1% | Population Membrane Permeable-Phenotype (%) [5]: 5% | Population Mitochondria Different-Phenotype (%) [5]: 2% | Population Mitotic Cells (%) [5]: 8% | Population Normal (%) [5]: 98% | Population Pyknosed Nuclei (%) [5]: 9% | Population Tubulin-Different-Phenotype (%) [5]: 3% | Total Cell Count [5]: 263 | Population Apoptotic (%) [6]: 87% | Population Fragmented Nuclei (%) [6]: 14% | Population Healthy Nuclei (%) [6]: 75% | Population Hoechst High Intensity Objects (%) [6]: 0% | Population Membrane Permeable-Phenotype (%) [6]: 8% | Population Mitochondria Different-Phenotype (%) [6]: 4% | Population Mitotic Cells (%) [6]: 12% | Population Normal (%) [6]: 99% | Total Cell Count [6]: 166 | Population Apoptotic (%) [7]: 94% | Population Fragmented Nuclei (%) [7]: 19% | Population Healthy Nuclei (%) [7]: 74% | Population Hoechst High Intensity Objects (%) [7]: 1% | Population Membrane Permeable-Phenotype (%) [7]: 5% | Population Mitochondria Different-Phenotype (%) [7]: 0% | Population Mitotic Cells (%) [7]: 5% | Population Normal (%) [7]: 98% | Population Pyknosed Nuclei (%) [7]: 6% | Population Tubulin-Different-Phenotype (%) [7]: 3% | Total Cell Count [7]: 271 | Population Apoptotic (%) [8]: 100% | Population Fragmented Nuclei (%) [8]: 12% | Population Healthy Nuclei (%) [8]: 76% | Population Hoechst High Intensity Objects (%) [8]: 0% | Population Membrane Permeable-Phenotype (%) [8]: 4% | Population Mitochondria Different-Phenotype (%) [8]: 2% | Population Mitotic Cells (%) [8]: 0% | Population Normal (%) [8]: 99% | Population Pyknosed Nuclei (%) [8]: 10% | Population Tubulin-Different-Phenotype (%) [8]: 1% | Total Cell Count [8]: 131 | Population Apoptotic (%) [9]: 87% | Population Fragmented Nuclei (%) [9]: 22% | Population Healthy Nuclei (%) [9]: 68% | Population Hoechst High Intensity Objects (%) [9]: 2% | Population Membrane Permeable-Phenotype (%) [9]: 4% | Population Mitochondria Different-Phenotype (%) [9]: 2% | Population Mitotic Cells (%) [9]: 12% | Population Normal (%) [9]: 97% | Population Pyknosed Nuclei (%) [9]: 9% | Population Tubulin-Different-Phenotype (%) [9]: 2% | Total Cell Count [9]: 367 | Population Apoptotic (%) [10]: 95% | Population Fragmented Nuclei (%) [10]: 18% | Population Healthy Nuclei (%) [10]: 71% | Population Hoechst High Intensity Objects (%) [10]: 3% | Population Membrane Permeable-Phenotype (%) [10]: 6% | Population Mitochondria Different-Phenotype (%) [10]: 5% | Population Mitotic Cells (%) [10]: 4% | Population Normal (%) [10]: 96% | Population Tubulin-Different-Phenotype (%) [10]: 6% | Total Cell Count [10]: 236 | Population Apoptotic (%) [11]: 88% | Population Fragmented Nuclei (%) [11]: 13% | Population Healthy Nuclei (%) [11]: 76% | Population Hoechst High Intensity Objects (%) [11]: 0% | Population Membrane Permeable-Phenotype (%) [11]: 4% | Population Mitochondria Different-Phenotype (%) [11]: 0% | Population Mitotic Cells (%) [11]: 11% | Population Normal (%) [11]: 99% | Population Pyknosed Nuclei (%) [11]: 10% | Population Tubulin-Different-Phenotype (%) [11]: 3% | Total Cell Count [11]: 362 | Population Apoptotic (%) [12]: 100% | Population Fragmented Nuclei (%) [12]: 11% | Population Healthy Nuclei (%) [12]: 77% | Population Hoechst High Intensity Objects (%) [12]: 2% | Population Membrane Permeable-Phenotype (%) [12]: 6% | Population Mitochondria Different-Phenotype (%) [12]: 1% | Population Mitotic Cells (%) [12]: 0% | Population Normal (%) [12]: 97% | Population Tubulin-Different-Phenotype (%) [12]: 4% | Total Cell Count [12]: 165
